Assay results: the RNAGym collection of RNA variant scans (doi:10.1126/science.aae0568)
This sample holds only a part of the variants without activity.

B1: tRNA (parent)
chain: GUUCCGUUGGCGUAAUGGUAACGCGUCUCCCUCCUAAGGAGAAGACUGCGGGUUCGAGUCCCGUACGGAACG

Variants of: B1
Assay: yeast fitness relative to wild type (ratio to wild type); higher = fitter; tRNA-Arg(CCU), competitive growth, 37 C, YPD
Method in brief: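 Variants of the tRNA-Arg(CCU) gene, chemically synthesised with a 3% per-site mutation rate at 69 sites, were placed at the native genomic locus in Saccharomyces cerevisiae. The pooled strains were competed in YPD at 37°C for 24 hours in six parallel replicates. Gene amplicons from the start population and from each end population were read by 100-nucleotide paired-end sequencing. Darwinian fitness relative to wild type came from changes in genotype frequencies; genotypes needed ≥ 100 starting reads, and estimates < 0.5 were set to 0.5.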
C27G G56A A70U gave a yeast fitness of 0.531. A14G A20G C22G U59C A65U gave a yeast fitness of at most 0.5. Work on C4U G18C G51A C66A yielded a yeast fitness of at most 0.5. C11G A42U C49G G58C A69U showed a yeast fitness of at most 0.5. In the case of U19C C33G A36U G44A, the yeast fitness is reported as at most 0.5. Variant A20U A36C C49A C66G has a yeast fitness of at most 0.5. Work on U7A U54C yielded a yeast fitness of 0.734. A20U C49U A65C gave a yeast fitness of 0.655. For A20C G23C C34A G67A, the yeast fitness was at most 0.5. G50A G52A showed a yeast fitness of 0.688. Variant G9C C31A C62G C66U has a yeast fitness of at most 0.5. A20U C46G gave a yeast fitness of 1.07. U3C U8G U28G C31A C61U gave a yeast fitness of at most 0.5. C5G U19C gave a yeast fitness of 0.997. Variant C34A A45C G68A has a yeast fitness of 0.614. With A15G G41C A45G the yeast fitness was at most 0.5. In the case of U19G C46A, the yeast fitness is reported as 0.932. C11A C27U C46G gave a yeast fitness of 0.524. Variant U3A A21C A36U G58A has a yeast fitness of at most 0.5. With C24G C29G C33A G48A C55G the yeast fitness was at most 0.5. C29G G39C A70U showed a yeast fitness of 0.633. Variant C62A G68A has a yeast fitness of 0.797. G52A C60G gave a yeast fitness of at most 0.5. C5G A15G U16A A20G U28A C30A C33A A36U A70U showed a yeast fitness of at most 0.5. C4U A21C G41U gave a yeast fitness of 0.625. In the case of C4U G56C A65U, the yeast fitness is reported as at most 0.5. For U2G C24U A45C G48A G67A, the yeast fitness was at most 0.5. A15G C34A showed a yeast fitness of 0.811. U19G U26C C29G A57U A69U A70C gave a yeast fitness of at most 0.5. With G9C A14U A45U C49G C55G G67C the yeast fitness was at most 0.5. Work on G25C C31U U53C yielded a yeast fitness of 0.633. With C22U A40C C66U the yeast fitness was 0.523. In the case of U2G G12A G41C A57U, the yeast fitness is reported as at most 0.5. C4U U8A U13C C46A showed a yeast fitness of 0.619. U19C C24G A37U G56A A65C gave a yeast fitness of at most 0.5. C4U C5G A15U C22G C30U U53G G58A U59A showed a yeast fitness of 0.603. Variant C5U A14C C29U C33A C49U C55G has a yeast fitness of at most 0.5. With U13A C22G C29G A40U U54C C61G the yeast fitness was at most 0.5. Work on C30G A42G U64G yielded a yeast fitness of at most 0.5. U3G C46U C49U showed a yeast fitness of 0.698. In the case of U26C C31U C46A G48C A57U, the yeast fitness is reported as 0.649. Variant C24G C46G G48A C55U U64A A69C has a yeast fitness of 0.5. With A57G A70U the yeast fitness was 0.937. Variant A15C G44A A57C has a yeast fitness of at most 0.5. In the case of C11A G18A C31U A69C, the yeast fitness is reported as 0.605. Variant C22G C24U C29U C30G U53A U54A has a yeast fitness of at most 0.5. Work on G6A C11U G68C yielded a yeast fitness of 0.54. G17C A21U C33G gave a yeast fitness of at most 0.5. With A14C C27A A37G G51C the yeast fitness was 0.615. Variant U8C G23A has a yeast fitness of 0.793. Work on U7C A43U yielded a yeast fitness of 0.949. In the case of A20G C30A G48A U53G, the yeast fitness is reported as 0.505. U7C A57G gave a yeast fitness of 0.842. C33U G41A gave a yeast fitness of 0.721. For U2C G67A A70U, the yeast fitness was 0.67. Work on U19C U53C G56A yielded a yeast fitness of 0.622. Work on C5A A20U A36G yielded a yeast fitness of at most 0.5. With U16A A37G A40C G58A the yeast fitness was 0.604. Variant U3C A37C U64A has a yeast fitness of 0.598. With A14C C30A A40U the yeast fitness was at most 0.5. G18C C22G showed a yeast fitness of 0.682. In the case of C4G A21C C49A A65G, the yeast fitness is reported as at most 0.5. Variant C22A C61U has a yeast fitness of 0.864. With C11G U16A C29U C66A the yeast fitness was at most 0.5. C22G C30U C49G showed a yeast fitness of at most 0.5. Work on C5A G17C G18C C61G yielded a yeast fitness of at most 0.5. Variant C34G A40G C46G C49A C66A A69U has a yeast fitness of at most 0.5. Variant G9A G48C G52A has a yeast fitness of at most 0.5. Work on C62U yielded a yeast fitness of 0.994. Variant C22G C24A C55A has a yeast fitness of at most 0.5. Work on G6A A14C A37U A57C G67U yielded a yeast fitness of at most 0.5. U2G C11G A20G C24U U26C C31G showed a yeast fitness of at most 0.5. U19G U59C A69C showed a yeast fitness of 0.658. Work on U3A C24G C33G G51A U53A G56A G67C yielded a yeast fitness of at most 0.5. Variant G6A U8C G23A A57C has a yeast fitness of at most 0.5. U26G C34U A40G G51A showed a yeast fitness of at most 0.5. For C46G A57U C66U, the yeast fitness was 0.608. Work on C5G A14U C60A yielded a yeast fitness of at most 0.5. U26A G38C U47G G58A gave a yeast fitness of at most 0.5. In the case of U3A A20U C49U, the yeast fitness is reported as 0.531. Variant A15G G17C G23A G25A C66U has a yeast fitness of at most 0.5. U8C A15G G38C U64A G68A A69C gave a yeast fitness of at most 0.5. Work on A20C C29G A69C yielded a yeast fitness of 0.539. Variant C11U C30A U47A C62A has a yeast fitness of 0.591. For C11G G41C A42C A43U, the yeast fitness was at most 0.5. Variant G10C C33U A36G A43G has a yeast fitness of at most 0.5. G12A G50A showed a yeast fitness of 1.01. A15G G63C A69U gave a yeast fitness of 0.651. G10A C31A U32C G41C showed a yeast fitness of at most 0.5. For A15U U28A C33G G56A, the yeast fitness was at most 0.5. C22U A37U G52C C61G C66A showed a yeast fitness of at most 0.5. For C24G C33G U53C C55U A70G, the yeast fitness was 0.57. Work on C11U A15C A21G C29U A37G yielded a yeast fitness of at most 0.5. Work on C29U A37C A65C yielded a yeast fitness of at most 0.5. With C4U A20U G50A G52A C60U C61G the yeast fitness was at most 0.5. Work on G6A C22G C31U yielded a yeast fitness of 0.771. Variant A36G G38C G52C A57U A69U A70G has a yeast fitness of at most 0.5. A20U A36G C55G A65U showed a yeast fitness of 0.52. With U3G C30U G48C G68C the yeast fitness was 0.526. C34U C61G A70U showed a yeast fitness of at most 0.5. In the case of A14C U28G C55G G68C, the yeast fitness is reported as at most 0.5. With A20G G25C C34U G41A C49G the yeast fitness was at most 0.5. C4A A14G C24U U32G A43G C66U gave a yeast fitness of 0.573. Work on U3A C29G C60G yielded a yeast fitness of at most 0.5. Variant C4U A40C has a yeast fitness of 0.835. U7G A20G A70G showed a yeast fitness of 0.615. For A21G G39C A42C, the yeast fitness was 0.563. Variant C5U A15U C29U C31U C34U C66A has a yeast fitness of at most 0.5. Work on C31U A43U G48A A57U G67C yielded a yeast fitness of at most 0.5. Variant G6U U7C A70C has a yeast fitness of at most 0.5. C4A C5G C24G C29U showed a yeast fitness of at most 0.5. Variant U3G U8C C33U U54C C66A has a yeast fitness of at most 0.5. Variant C4A G18C C61U has a yeast fitness of at most 0.5. Work on U8G U26C yielded a yeast fitness of 0.592. With U13A A20C C33A G39A the yeast fitness was at most 0.5. Variant A21G U64C has a yeast fitness of 0.864. In the case of C5U U32G, the yeast fitness is reported as 0.669. Work on C5G A15U C24A yielded a yeast fitness of 0.654. G9C A70C showed a yeast fitness of 0.866. For C22U C31G U35A C49U C66U G67A, the yeast fitness was at most 0.5. Variant C11U A15G U26G U28C C33A C55G has a yeast fitness of at most 0.5. Variant A14U A20U A42G A65C A69C A70G has a yeast fitness of at most 0.5. For C4U G39C, the yeast fitness was 0.829. In the case of C30G C34A A57U C61G, the yeast fitness is reported as at most 0.5. In the case of U3G C4G G6C C29A A36C C62U, the yeast fitness is reported as at most 0.5. C11U C62U A70C gave a yeast fitness of 0.698. Work on G9A G12U A14U C34A A65C yielded a yeast fitness of at most 0.5. For C22A C27U A43G C46G C49U A69C, the yeast fitness was at most 0.5. In the case of C5U A20U G67A, the yeast fitness is reported as 0.882. With A14C A21C C24U A36U A43U G56A G58C C66A the yeast fitness was at most 0.5. With C27U C29A G38C A57G A65C C66A the yeast fitness was at most 0.5. In the case of C29A A69G, the yeast fitness is reported as 0.6. For C5A C22G C24G C31U A43U G48A A69U, the yeast fitness was 0.507. With C27U A37C the yeast fitness was 0.664. Work on U2C U32G C34U A57G yielded a yeast fitness of at most 0.5. C5U U13A C29G C31G gave a yeast fitness of at most 0.5. C5U A14C C34G A37U A40U showed a yeast fitness of at most 0.5. In the case of C5G U7C A14U C24U C46G C62U C66U, the yeast fitness is reported as at most 0.5. G9A A69C A70C gave a yeast fitness of 1.04. For U28G A57U A70U, the yeast fitness was 0.721. With C31U A69G the yeast fitness was 0.924. In the case of G12C A37U G38A C55G, the yeast fitness is reported as at most 0.5. Variant C31U C61A A69C has a yeast fitness of 0.597. With A15G A20C the yeast fitness was 0.779. For U16G C24U C29G U35C G50A C62A, the yeast fitness was at most 0.5. With G10A C24A C49G G58C the yeast fitness was at most 0.5. U28G C31G A57C C66U showed a yeast fitness of at most 0.5. For U13A A21C A37G A42G, the yeast fitness was at most 0.5. Variant U7A A14G A21C U47A G48A has a yeast fitness of at most 0.5. In the case of C30G U59C A65U, the yeast fitness is reported as 0.528. With G17U C24A C31U the yeast fitness was at most 0.5. With U28A G39A C46A A57C the yeast fitness was at most 0.5. Work on A36G U59A A65C A70C yielded a yeast fitness of at most 0.5. Work on A15U C27A C62A A69U yielded a yeast fitness of at most 0.5. Work on C4U C46A G50A C61U C62U yielded a yeast fitness of 1.09. Work on U8C U35G yielded a yeast fitness of 0.693. Work on C22U U64C yielded a yeast fitness of 0.977. C22U U32C C55A showed a yeast fitness of at most 0.5. In the case of C4U C34A C62U, the yeast fitness is reported as 0.566. Work on U19G C29U A40C C60G C62A A65G yielded a yeast fitness of 0.525. With G39C A43G U53A C62A G68C the yeast fitness was at most 0.5. In the case of C11U U28C U32G A70U, the yeast fitness is reported as at most 0.5. For U13C C29U G56C, the yeast fitness was at most 0.5. In the case of G41U A69U, the yeast fitness is reported as 0.845. With U3C U16G U19A A43C A57U A69C the yeast fitness was at most 0.5. G12A A42G A65C gave a yeast fitness of 0.6. In the case of U3A C4A U8C C29G A37C A70C, the yeast fitness is reported as at most 0.5.
